{"source": "paper PMC3364105", "about": "(Nature Biotechnology, 2011)", "type_in_all_cases": "in vivo", "key": {"sciatic nerve": {"test_system": "sciatic nerve", "assay": "Cy5-NP41 nerve labeling and localization in thy1-YFP transgenic mice", "settings": "for nerve-to-muscle contrast / nerve labeling: injected into thy1-YFP transgenic mice"}, "[1]": {"assay": "Behavior, activity, weight and morbidity after injection", "settings": "mice, injections of 75–300 nmoles"}, "[2]": {"assay": "Biodistribution and urine metabolites after systemic administration", "settings": "mice", "summary_of_the_method": "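Mice received 150 nmoles FAM- or Cy5-labeled test peptide intravenously. Organs were harvested and fluorescence uptake was evaluated. Urine was analysed by MALDI mass spectrometry to identify the major fluorescently labeled species. The control was an all-D-amino-acid FAM-labeled peptide.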"}, "peripheral nerves": {"test_system": "peripheral nerves", "settings": "FAM-labeled peptide, intravenous, living mice; for background binding to surrounding nonneural tissue: 2–4 h after injection", "summary_of_the_method": "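Peptides were made as fluorescein-5(6)-carbonyl (FAM) conjugates on a C-terminal lysinamide. The control was a same-format peptide with the shared amino acids in random order. Each was given intravenously to living mice, and FAM fluorescence contrast between peripheral nerve and muscle was evaluated 2–4 h post-injection.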"}}}
{"compound": "acetyl-SHSNTQTLAKAPEHTGC-(Cy5)-amide [Cy5-NP41]", "values": [{"measurement": "localization within nerve", "setting": "sciatic nerve; 3–5 µm cryosections of nerves from thy1-YFP animals", "value": "localized to the epineurium of the nerves with some labeling of the perineurium and endoneurium, but did not colocalize with either myelin or axons"}, {"measurement": "nerve-to-muscle contrast / nerve labeling", "setting": "sciatic nerve", "value": "precisely labeled nerves that expressed YFP"}, {"measurement": "change in behavior or activity", "setting": "[1]", "value": "no change in behavior or activity"}, {"measurement": "biodistribution of fluorescence", "setting": "[2]; intravenous, 150 nmoles, harvested organs", "value": "majority of the fluorescence accumulated in the kidney and was excreted into the urine"}, {"measurement": "state of peptide recovered in urine", "setting": "[2]; urine, liquid chromatography–electrospray mass spectrometry / MALDI-MS", "value": "efficiently metabolized"}, {"measurement": "major fluorescently labeled species in urine", "setting": "[2]; urine, matrix-assisted laser desorption/ionization mass spectrometry", "value": "cysteinamide-Cy5"}]}
{"compound": "NTQTLAKAPEHT [NP41]", "values": [{"measurement": "nerve-to-muscle contrast", "setting": "peripheral nerves; evaluated 2–4 h after injection", "value": "best nerve to nonnerve contrast"}]}
{"compound": "CCN1/C(=C/C=C/C=C/C2=[N+](CCCCCC(=O)O)c3ccc(S(=O)(=O)O)cc3C2(C)C)C(C)(C)c2cc(S(=O)(=O)[O-])ccc21", "note": "[unconjugated Cy5, reference compound]", "values": [{"measurement": "nerve-to-muscle contrast / nerve labeling", "setting": "sciatic nerve", "value": "No nerve-to-muscle contrast was detected"}]}
{"compound": "TYTDWLNFWAWP [NP39]", "values": [{"measurement": "background binding to surrounding nonneural tissue", "setting": "peripheral nerves", "value": "high-background binding to the surrounding nonneural tissue"}]}
{"compound": "AHHNSWKAKHHS [NP38]", "values": [{"measurement": "background binding to surrounding nonneural tissue", "setting": "peripheral nerves", "value": "high-background binding to the surrounding nonneural tissue"}]}
